Measured values pooled from the literature.
Lines come from different studies, so protocols differ.
Target: Testis-specific serine/threonine-protein kinase 3 (TSSK3, Homo sapiens, UniProt Q96PN8)
One construct used (Q96PN8 1-268): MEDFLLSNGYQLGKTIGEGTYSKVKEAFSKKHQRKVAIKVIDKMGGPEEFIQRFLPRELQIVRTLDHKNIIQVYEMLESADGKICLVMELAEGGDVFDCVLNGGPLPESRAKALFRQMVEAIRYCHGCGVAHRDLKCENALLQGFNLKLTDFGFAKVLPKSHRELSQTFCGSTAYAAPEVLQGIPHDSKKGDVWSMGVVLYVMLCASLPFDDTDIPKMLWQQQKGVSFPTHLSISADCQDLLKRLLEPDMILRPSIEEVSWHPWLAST

C[C@@]1(Cc2ccc(C#N)cc2)C(=O)N(c2cc(Cl)cc(Cl)c2)c2ncc(C(=O)NC3(c4nc(C5CCC5)no4)CC3)n21
remaining binding (cell-free assay; competition with immobilised ligand; 1 µM): 100%

Nc1ncc2c(n1)-c1c([nH]c3ccc(C#CC4CC4)cc13)CCCC2
remaining binding (binding; competition with immobilised ligand; 1 µM): 70%

CNC(=O)Nc1ccc2c(c1)[C@@]1(CC2)OC(=O)N(CC(=O)N(Cc2ccc(F)cc2)[C@@H](C)C(F)(F)F)C1=O
remaining binding (cell-free assay; competition with immobilised ligand; 1 µM): 100%

O=C(c1ccc(Nc2ncc(Cl)c(-c3cc4ccccc4s3)n2)cc1)N1CCC(N2CCCC2)CC1
remaining binding (binding; competition with immobilised ligand; 1 µM): 85%

CN([C@@H]1CCc2c(CC(=O)O)c3cc(S(C)(=O)=O)ccc3n2C1)S(=O)(=O)c1ccc(F)cc1
remaining binding (cell-free assay; competition with immobilised ligand; 1 µM): 100%

CNC(=O)[C@@H]1CC[C@@H](n2c(-c3ccc4cnccc4c3)nc3ccc(C(=O)NCc4cccc(C(N)=O)c4)cc32)C1
remaining binding (binding; competition with immobilised ligand; 1 µM): 100%

F[C@@H]1CCN(c2nccc(-c3cnn4ncccc34)n2)C1
remaining binding (binding; 1 µM): 100%

O=C(Nc1ccc(Oc2ccc(F)cc2)cc1)N1CCc2ncccc2[C@H]1c1ccc(F)cc1
remaining binding (cell-free assay; competition with immobilised ligand; 1 µM): 98%

CN(C)c1nccc(-c2cnc3ncccn23)n1
remaining binding (binding; 1 µM): 90%

COc1cnc(Nc2cccc(S(N)(=O)=O)c2)nc1N1CCN(c2ccccc2)CC1
remaining binding (binding; competition with immobilised ligand; 1 µM): 97%

C[C@@H](c1ccc(-n2cnc3c(N)ncnc32)cc1)N1CCc2nn(C)c(Cc3ccccc3)c2C1=O
remaining binding (binding; competition with immobilised ligand; 0.1 µM): 70%

FC(F)(F)Oc1cccc(-c2cnc3ccc(-c4ccncc4)nn23)c1
remaining binding (binding; competition with immobilised ligand; 5 µM): 91%

O=C(c1ccc(Nc2nccc(-c3cc4ccccc4s3)n2)cc1)N1CCC(N2CCCC2)CC1
remaining binding (binding; competition with immobilised ligand; 1 µM): 100%

CN(C)c1nccc(-c2cnn3ncccc23)n1
remaining binding (binding; 1 µM): 100%

CC1=C(C#N)[C@@H](c2ccc3[nH]nc(C)c3c2)C(C#N)=C(c2ccc(Cl)cc2)N1
remaining binding (cell-free assay; competition with immobilised ligand; 1 µM): 100%

C[C@@H]1CCN(c2nccc(-c3cnn4ncccc34)n2)C1
remaining binding (binding; 1 µM): 78%

O=C(NCC1CCOCC1)c1n[nH]cc1NC(=O)c1c(F)cccc1F
remaining binding (binding; competition with immobilised ligand; 1 µM): 100%

N[C@H]1CCN(c2nccc(-c3cnn4ncccc34)n2)C1
remaining binding (binding; 1 µM): 88%

Cc1cnc(Nc2ccc(C(=O)N3CCC(N4CCCC4)CC3)cc2)nc1-c1cc2ccccc2s1
remaining binding (binding; competition with immobilised ligand; 1 µM): 84%

CCS(=O)(=O)c1cc2cc(C[C@](O)(CC(C)(C)c3ccc(F)cc3C(N)=O)C(F)(F)F)[nH]c2cn1
remaining binding (cell-free assay; competition with immobilised ligand; 1 µM): 100%

CN(C)c1ncc(F)c(-c2cnn3ncccc23)n1
remaining binding (binding; 1 µM): 99%
